Laboratory results as given in PubChem BioAssay AID624174 (Southern Research Specialized Biocontainment Screening …, 2012).
The source made the active and inactive calls.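 The calls were made as follows: active = inhibition of 30% or more at any tested concentration; inactive = the rest.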

Biological target: Aspartyl aminopeptidase (Homo sapiens) (UniProt Q9ULA0)
Assay: inhibition of human aspartyl aminopeptidase – biochemical, QFRET, H-Glu-NHMec substrate, set 3, selectivity assay for PFM18AAP inhibitor project, dose response (AID 624174)
Settings: purified recombinant hM18AAP, H-Glu-NHMec fluorescence; for inhibition: at 100 µM (top of the series)
In short: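 Test system: purified recombinant human M18 aspartyl aminopeptidase (hM18AAP) / Quantity: hM18AAP enzyme at 5 µg/mL final / Medium: Tris pH 7.5, CoCl2, DMSO / Doses: 10-point twofold series, 100 down to 0.2 µM / Timing: enzyme reaction 90 min at room temperature / Signal: NHMec fluorescence at 370/460 nm / Measure: % inhibition and IC50 from logistic fit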

Q: For COc1ccc(CCCN(C)c2c3ccccc3nc3ccccc23)cc1OC, which inhibition is on record?
A: inactive

Q: With Clc1c2c(nc3ccccc13)CCCC2 as the compound, how does the inhibition read?
A: inactive

Q: Cc1cccc2c(NCCc3ccc(O)c(O)c3)ccnc12 was tested. Which IC50 did it give?
A: 12.7 µM

Q: With COc1ccc(CCCNc2c3c(nc4ccccc24)CCCC3)cc1OC as the compound, how does the inhibition read?
A: inactive

Q: With COc1cc(Br)c(CCNc2c3c(nc4ccccc24)CCCC3)cc1OC as the compound, how does the inhibition read?
A: inactive

Q: COc1ccc(CCN(C)c2ccnc3c(C)cccc23)cc1OC was tested. Which inhibition did it give?
A: inactive

Q: COc1ccc(CCN(C)c2ccnc3cc(Cl)ccc23)cc1OC was tested. Which inhibition did it give?
A: inactive

Q: Which IC50 does the source give for CN(CCc1ccc(O)c(O)c1)c1ccnc2c(F)cccc12 here?
A: 7.92 µM

Q: CN(CCc1ccc(O)c(O)c1)c1ncnc2ccccc12 was tested. Which IC50 did it give?
A: 6.74 µM

Q: How did the inhibition turn out when CN(CCc1ccc(O)c(O)c1)c1c2ccccc2nc2ccccc12 was run?
A: inactive

Q: Which inhibition does the source give for Nc1c2ccccc2nc2ccccc12 here?
A: inactive

Q: With Oc1cccc(CCNc2ccnc3ccccc23)c1O as the compound, how does the IC50 read?
A: 11.6 µM

Q: COc1ccc(CCNc2ccnc3c(F)cccc23)cc1OC was tested. Which inhibition did it give?
A: inactive

Q: Which inhibition does the source give for COc1ccc(CCNc2ccnc3c(C)cccc23)cc1OC here?
A: inactive

Q: Which IC50 does the source give for CN(CCc1ccc(O)c(O)c1)c1ccnc2cc(Cl)ccc12 here?
A: 7.67 µM

Q: How did the inhibition turn out when CCN(CCc1ccc(OC)c(OC)c1)c1c2ccccc2nc2ccccc12 was run?
A: inactive

Q: COc1ccc(C2CCN(c3ccnc4ccccc34)C2)cc1OC (centres undefined) was tested. Which inhibition did it give?
A: inactive

Q: Which IC50 does the source give for Oc1ccc(C2CCN(c3ccnc4ccccc34)CC2)cc1O here?
A: 4.68 µM

Q: With COc1cc(Br)c(CCNc2c3ccccc3nc3ccccc23)cc1OC as the compound, how does the inhibition read?
A: inactive

Q: For CCN(CCc1ccc(O)c(O)c1)c1c2ccccc2nc2ccccc12, which inhibition is on record?
A: inactive

Q: For COc1ccc(CCN(C)c2ccnc3c(F)cccc23)cc1OC, which inhibition is on record?
A: inactive

Q: Which inhibition does the source give for COc1ccc(CCNc2cc(C)nc3ccccc23)cc1OC here?
A: inactive

Q: Oc1ccc(CCNc2ccnc3cc(Cl)ccc23)cc1O was tested. Which IC50 did it give?
A: 13.6 µM

Q: How did the IC50 turn out when CC(Cc1ccc(O)c(O)c1)Nc1ccnc2ccccc12 (centres undefined) was run?
A: 14.4 µM

Q: Which inhibition does the source give for COc1ccc(CCNc2ncnc3ccccc23)cc1OC here?
A: inactive

Q: For CCOc1ccc2nccc(NCCc3ccc(OC)c(OC)c3)c2c1, which inhibition is on record?
A: inactive

Q: For COc1cc(Br)c(CCNc2ccnc3ccccc23)cc1OC, which inhibition is on record?
A: inactive

Q: With COc1ccc(CCNC(=O)c2cc(C)ccc2N)cc1OC as the compound, how does the inhibition read?
A: inactive

Q: How did the IC50 turn out when Cc1cccc2c(N(C)CCc3ccc(O)c(O)c3)ccnc12 was run?
A: 10.5 µM

Q: COc1ccc(CCN(C)c2cc(C)nc3ccccc23)cc1OC was tested. Which inhibition did it give?
A: inactive

Q: How did the IC50 turn out when Oc1ccc(CCCNc2c3c(nc4ccccc24)CCCC3)cc1O was run?
A: 9.5 µM

Q: How did the IC50 turn out when Oc1ccc(C2CCN(c3ccnc4ccccc34)C2)cc1O (centres undefined) was run?
A: 5.59 µM

Q: How did the inhibition turn out when COc1ccc(CCN(C)c2c3ccccc3nc3ccccc23)cc1OC was run?
A: inactive

Q: CC(C)(CNc1ccnc2ccccc12)c1ccc(O)c(O)c1 was tested. Which IC50 did it give?
A: 35 µM

Q: CN(CCCc1ccc(O)c(O)c1)c1ccnc2ccccc12 was tested. Which IC50 did it give?
A: 9.65 µM

Q: How did the inhibition turn out when COc1ccc(CCNc2c3c(nc4ccc(C)cc24)CCCC3)cc1OC was run?
A: inactive

Q: For Cc1cc(N(C)CCc2ccc(O)c(O)c2)c2ccccc2n1, which IC50 is on record?
A: 9.75 µM

Q: How did the IC50 turn out when Oc1ccc(C2CCCN(c3ccnc4ccccc34)C2)cc1O (centres undefined) was run?
A: 5.59 µM

Q: How did the inhibition turn out when CCOc1ccc2nccc(N(C)CCc3ccc(OC)c(OC)c3)c2c1 was run?
A: inactive

Q: With COc1ccc(CCNc2ccnc3cc(Cl)ccc23)cc1OC as the compound, how does the inhibition read?
A: inactive

Q: With Oc1ccc(CCNc2ccnc3c(F)cccc23)cc1O as the compound, how does the IC50 read?
A: 8.36 µM

Q: With CN(CCCc1ccc(O)c(O)c1)c1c2ccccc2nc2ccccc12 as the compound, how does the inhibition read?
A: inactive

Q: For COc1ccc(CCN(C)c2ncnc3ccccc23)cc1OC, which inhibition is on record?
A: inactive

Q: COc1ccc(C2CCN(c3ccnc4ccccc34)CC2)cc1OC was tested. Which inhibition did it give?
A: inactive
